The test system of experiment [1] is Rattus norvegicus. Description: Antidiabetic activity in streptozotocin-induced NIDDM Wistar albino rat model assessed as inhibition of rise of blood glucose level at 20 mg/kg, po administered 15 mins prior to glucose challenge measured after 90 mins of glucose loading by glucose oxidase-peroxidase colorimetric method. In kind it is functional. In a few lines: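 n2-STZ model: STZ 100 mg/kg in fresh 0.1 M citrate pH 4.5 given i.p. to 2-day-old pups (6–8 g), weaned for 4 weeks. Diabetic rats had fasting glucose >140 mg/dl and >200 mg/dl 2 h after oral glucose. Overnight-fasted groups of six got a 1% CMC suspension p.o. 15 min before glucose 2 g/kg p.o. GOD-POD at 505 nm before and at 90 min; reduction set against the control rise.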

Experiment [2] concerns Rattus norvegicus. Description: Antidiabetic activity in normal Wistar albino rat assessed as inhibition of rise of blood glucose level at 20 mg/kg, po administered 15 mins prior to glucose challenge measured after 90 mins of glucose loading by glucose oxidase-peroxidase colorimetric method. In kind it is functional. In a few lines:
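Wistar albino rats of either sex (160–200 g), fasted overnight, in groups of six. Dosed p.o. at 10 ml/kg, suspended in 1% CMC in distilled water; vehicle controls. Glucose 2 g/kg p.o. given 15 min after dosing. Retro-orbital blood taken just before and 90 min after glucose; glucose read by GOD-POD quinoneimine at 505 nm. Percent reduction taken against the control rise, set as 100%.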

As usually defined, the inhibition in vivo is the relative decrease from the control value, in per cent. Take `CCCCNC(=O)NS(=O)(=O)c1ccc(-n2nc(-c3ccc(C)cc3)ccc2=O)cc1`: the figures for the inhibition in vivo at 20 mg/kg in experiment [1] and in experiment [2] were 109% and 86.6%, respectively.
For `CCCNC(=O)NS(=O)(=O)c1ccc(-n2nc(-c3ccc(C)cc3)ccc2=O)cc1` the same measures were 109% and 80.5%.
For `CCCNC(=O)NS(=O)(=O)c1ccc(-n2nc(-c3ccccc3)ccc2=O)cc1` the same measures were 125% and 77.2%.
For `CCCCNC(=O)NS(=O)(=O)c1ccc(-n2nc(-c3ccc(Cl)cc3)ccc2=O)cc1`, in that order: 100% and 66%.
In the case of `O=C(NCc1ccccc1)NS(=O)(=O)c1ccc(-n2nc(-c3ccc(Cl)cc3)ccc2=O)cc1`, the inhibition in vivo at 20 mg/kg came to 111% in experiment [1] and 61.6% in experiment [2].
For `CCCCNC(=O)NS(=O)(=O)c1ccc(-n2nc(-c3ccc(OC)cc3)ccc2=O)cc1`, in that order: 25.6% and 43.7%.
For `O=C(NC1CCCCC1)NS(=O)(=O)c1ccc(-n2nc(-c3ccccc3)ccc2=O)cc1`, in that order: 86.2% and 52.1%.
For the compound `O=C(NC1CCCCC1)NS(=O)(=O)c1ccc(-n2nc(-c3ccc(Cl)cc3)ccc2=O)cc1`, the inhibition in vivo at 20 mg/kg in experiment [1] came out at 114%; in experiment [2] it was 59%.
`Cc1ccc(-c2ccc(=O)n(-c3ccc(S(=O)(=O)NC(=O)NC4CCCCC4)cc3)n2)cc1`: the inhibition in vivo at 20 mg/kg in experiment [1] came out at 110%; in experiment [2], 79.9%.
For `CCCCNC(=O)NS(=O)(=O)c1ccc(-n2nc(-c3ccccc3)ccc2=O)cc1`, in that order: 111% and 67.4%.
For `Cc1cc(-c2ccc(=O)n(-c3ccc(S(=O)(=O)NC(=O)NC4CCCCC4)cc3)n2)ccc1Cl` the same measures were 55.2% and 62.1%.
For `Cc1ccc(-c2ccc(=O)n(-c3ccc(S(=O)(=O)NC(=O)NCc4ccccc4)cc3)n2)cc1` the same measures were 119% and 64.9%.
Consider `Cc1ccc(S(=O)(=O)NC(=O)NN2CC3CCCC3C2)cc1` (stereo not drawn) [GLICLAZIDE], for which the results for the inhibition in vivo at 20 mg/kg in experiment [1] and in experiment [2] were 107% and 135%, respectively.
For `CCCNC(=O)NS(=O)(=O)c1ccc(-n2nc(-c3ccc(Cl)cc3)ccc2=O)cc1`, in that order: 122% and 74.3%.

These data come from ChEMBL document CHEMBL1158383, “Synthesis and blood glucose lowering effect of novel pyridazinone substituted benzenesulfonylurea derivatives” (2009).
